Assay results reported in ChEMBL document CHEMBL1155918, “Oxadiazole-carbonylaminothioureas as SIRT1 and SIRT2 inhibitors” (J Med Chem, 2008).

What was measured:
[1] = molecular target: T1, NAD-dependent protein deacetylase sirtuin-1 (Homo sapiens) (UniProt Q96EB6); experiment: Inhibition of human SIRT1 at 200 uM
T1 sequence (whole entry): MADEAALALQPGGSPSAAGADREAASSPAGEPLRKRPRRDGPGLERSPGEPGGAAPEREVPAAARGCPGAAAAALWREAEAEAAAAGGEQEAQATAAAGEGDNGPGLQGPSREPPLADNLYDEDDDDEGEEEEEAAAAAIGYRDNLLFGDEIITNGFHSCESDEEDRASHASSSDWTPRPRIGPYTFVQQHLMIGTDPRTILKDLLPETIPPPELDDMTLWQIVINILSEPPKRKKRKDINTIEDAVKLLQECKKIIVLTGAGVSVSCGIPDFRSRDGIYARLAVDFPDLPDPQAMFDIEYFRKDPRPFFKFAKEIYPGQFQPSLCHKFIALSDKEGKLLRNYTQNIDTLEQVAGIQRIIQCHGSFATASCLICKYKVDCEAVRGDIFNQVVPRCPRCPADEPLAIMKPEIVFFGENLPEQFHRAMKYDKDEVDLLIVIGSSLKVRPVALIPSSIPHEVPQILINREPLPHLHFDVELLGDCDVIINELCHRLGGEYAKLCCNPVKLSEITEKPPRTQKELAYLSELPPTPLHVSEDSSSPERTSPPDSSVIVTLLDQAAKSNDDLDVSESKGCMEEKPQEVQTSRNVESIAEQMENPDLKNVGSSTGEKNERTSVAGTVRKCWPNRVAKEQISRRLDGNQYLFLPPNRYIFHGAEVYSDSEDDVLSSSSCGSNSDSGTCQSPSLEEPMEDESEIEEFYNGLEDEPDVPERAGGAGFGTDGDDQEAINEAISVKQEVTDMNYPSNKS
Method in brief: (§1)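 Single-concentration screen at 200 µM compound in the NAD⁺-based assay, with radiolabeled nicotinamide release read by thin layer chromatography. Result is % inhibition ± standard deviation (n = 2-3).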

[2] = molecular target: T2, NAD-dependent protein deacetylase sirtuin-2 (Homo sapiens) (UniProt Q8IXJ6); experiment: Inhibition of human SIRT2 at 200 uM; method in brief: as §1
T2 sequence (whole entry): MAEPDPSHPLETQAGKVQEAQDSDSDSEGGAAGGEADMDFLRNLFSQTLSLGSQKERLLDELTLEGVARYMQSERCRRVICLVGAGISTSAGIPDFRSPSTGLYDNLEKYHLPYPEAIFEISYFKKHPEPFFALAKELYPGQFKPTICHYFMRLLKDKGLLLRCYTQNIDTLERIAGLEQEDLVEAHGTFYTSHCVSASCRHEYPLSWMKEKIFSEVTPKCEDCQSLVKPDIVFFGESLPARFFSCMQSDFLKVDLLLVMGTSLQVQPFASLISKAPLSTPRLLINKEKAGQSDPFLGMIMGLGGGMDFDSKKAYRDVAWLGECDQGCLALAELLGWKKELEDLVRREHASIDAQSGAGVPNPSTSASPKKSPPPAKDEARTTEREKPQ

[3] = molecular target: T3, NAD-dependent protein deacetylase sirtuin-2 (Homo sapiens, UniProt Q8IXJ6); experiment: Inhibition of human SIRT2 assessed as nicotinamide releasing by microplate filtration assay
T3 sequence (Q8IXJ6 whole entry): T2 sequence (whole entry)

[4] = molecular target: T4, NAD-dependent protein deacetylase sirtuin-1 (Homo sapiens, UniProt Q96EB6); experiment: Inhibition of human SIRT1 assessed as nicotinamide releasing by microplate filtration assay
T4 sequence (Q96EB6 whole entry): T1 sequence (whole entry)

Row | Structure (SMILES) | inhibition [1] | inhibition [2] | IC50 [3] | IC50 [4]
1 | O=C(NNC(=O)c1nc(-c2cccc3ccccc23)no1)Nc1cccc(C(F)(F)F)c1 | 12% | 51% | 257 µM | 
2 | CC(C)(C)c1ccc(-c2noc(C(=O)NCC(=O)Nc3cccc(C(F)(F)F)c3)n2)cc1 | 20% | 18% |  | 
3 | O=C(NNC(=S)Nc1cccc(C(F)(F)F)c1)c1nc(-c2cccc3ccccc23)no1 | 57% | 56% | 113 µM | 13 µM
4 | CC(C)(C)c1ccc(-c2noc(C(=O)NNC(=S)Nc3cccc(C(F)(F)F)c3)n2)cc1 | 59% | 87% | 57 µM | 192 µM
5 | CCCCNC(=O)NNC(=O)c1nc(-c2ccc(C(C)(C)C)cc2)no1 | 22% | 7% |  | 
6 | CC(C)(C)c1ccc(-c2noc(C(=O)NNC(=S)Nc3ccc(C(F)(F)F)cc3)n2)cc1 | 70% | 89% | 109 µM | 325 µM
7 | O=C(NNC(=S)Nc1ccc(C(F)(F)F)cc1)c1nc(-c2cccnc2)no1 | 4% | -4% |  | 
8 | CC(C)(C)c1ccc(-c2noc(C(=O)NNC(=O)Nc3cccc([N+](=O)[O-])c3)n2)cc1 | 18% | 39% |  | 
9 | O=C(NNC(=S)Nc1ccc(F)cc1)c1nc(-c2cccc3ccccc23)no1 | 10% | 35% |  | 
10 | CC(C)(C)OC(=O)Nc1cccc(-c2noc(C(=O)NNC(=S)Nc3ccc(C(F)(F)F)cc3)n2)c1 | 69% | 71% | 129 µM | 168 µM
11 | O=C(NNC(=S)Nc1ccc(C(F)(F)F)cc1)c1nc(-c2cccc3ccccc23)no1 | 54% | 71% | 74 µM | 318 µM

Further lines, results first:

Row | inhibition [1] | inhibition [2] | IC50 [3] | IC50 [4] | Structure (SMILES)
12 | 0% | 5% |  |  | O=C(CCCc1nc(-c2ccccc2)no1)Nc1ccccc1
13 | 29% | 8% |  |  | O=C(NNC(=S)Nc1ccc(C(F)(F)F)cc1)c1nc(-c2ccccc2)no1
14 |  | 22% |  |  | O=C(NNC(=S)Nc1ccc(F)cc1)c1nc(-c2ccccc2)no1
15 | -2% | 29% |  |  | CC(C)(C)c1ccc(-c2noc(C(=O)NNC(=S)Nc3ccccc3)n2)cc1
16 | 17% | 0% |  |  | CC(C)(C)c1ccc(-c2noc(CCCC(=O)Nc3cccc(C(F)(F)F)c3)n2)cc1
17 | 14% | 38% |  |  | CC(C)(C)c1ccc(-c2noc(C(=O)NNC(=O)Nc3ccccc3)n2)cc1
18 | 28% | 17% |  |  | O=C(CNC(=O)c1nc(-c2ccccc2)no1)Nc1ccccc1
